{"source": "ChEMBL document CHEMBL1125330", "about": "“N-substituted pyrazino[2,3-c][1,2,6]thiadiazine 2,2-dioxides. A new class of diuretics” (J Med Chem, 1992)", "key": {"[1]": {"test_system": "Rattus norvegicus", "test": "Mean urinary output in rats when compound administered at 80 mg/kg po and vehicle dosed at 315.88 umol/kg", "format": "ADME, organism-based, Urine", "parameters": "dose 80 mg/kg, route oral", "details": "in vivo", "outline": "(§1)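 Water-loaded male Sprague-Dawley rats (HC/CFY, 175-200 g) fasted and without water for 18 h. Oral gavage of 2.5-160 mg/kg in 1% CMC with 0.1% Tween 80, then distilled water 2.5 mL/100 g po. Urine collected 6 h in metabolic cages, mean output in mL/6 h/kg bw. Unpaired Student t-test against vehicle; dose-response by linear regression.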"}, "[2]": {"test_system": "Rattus norvegicus", "test": "Urinary sodium 6 hr after the compound was administered 125 mg/kg po in rat", "format": "ADME, organism-based, Urine", "parameters": "dose 125 mg/kg, route oral", "details": "in vivo", "outline": "(§2)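 Onset/duration protocol: male Sprague-Dawley rats (HC/CFY, 175-200 g), food and water withdrawn for 18 h before and during the test. Single gavage dose in 1% carboxymethyl cellulose/0.1% Tween 80 (0.5 mL/100 g bw), then distilled water load (2.5 mL/100 g bw po). Two rats per metabolic cage, six pairs per group. Urine collected at 0-1, 1-2, 2-3, 3-4 and 4-6 h; Na+ by flame photometry. Vehicle controls; nonpaired Student t-test.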"}, "[3]": {"test_system": "Rattus norvegicus", "test": "Post dosing time interval of maximum activity", "format": "functional", "outline": "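Interval of peak activity taken from timed urine collections (0-1, 1-2, 2-3, 3-4, 4-6 h) after a single oral dose in water-loaded fasted rats, […]. Urine volume and Na+ excretion followed over time.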"}, "[4]": {"test_system": "Rattus norvegicus", "test": "Mean sodium excretion in rats when compound administered at 80 mg/kg po and vehicle dosed at 315.88 umol/kg", "format": "ADME, organism-based", "parameters": "dose 80 mg/kg, route oral", "details": "in vivo", "outline": "(§3)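 Male Sprague-Dawley rats (HC/CFY, 175-200 g) fasted and water-deprived 18 h before and during the test. Dosed by gavage at 2.5-160 mg/kg in 1% carboxymethyl cellulose/0.1% Tween 80, 0.5 mL/100 g bw. Immediately hydrated with water (2.5 mL/100 g bw, po). Urine collected 6 h in metabolic cages; Na+ and K+ by flame photometry; mean mequiv/6 h/kg bw; nonpaired Student t-test.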"}, "[5]": {"test_system": "Rattus norvegicus", "test": "Volume of urine 6 hr after the compound was administered 125 mg/kg po in rat", "format": "ADME, organism-based", "parameters": "dose 125 mg/kg, route oral", "details": "in vivo", "outline": "as §2"}, "[6]": {"test_system": "Rattus norvegicus", "test": "Mean potassium excretion in rats when compound administered at 40 mg/kg po and vehicle dosed at 157.94 umol/kg", "format": "ADME, organism-based", "parameters": "dose 40 mg/kg, route oral", "details": "in vivo", "outline": "as §3"}, "[7]": {"test_system": "Rattus norvegicus", "test": "Urinary sodium 4 hr after the compound was administered 125 mg/kg po in rat", "format": "ADME, organism-based, Urine", "parameters": "dose 125 mg/kg, route oral", "details": "in vivo", "outline": "(§4)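 Onset and duration study in fasted, water-loaded male Sprague-Dawley rats housed two per metabolic cage, six pairs per group. Single oral dose given, then water 2.5 mL/100 g po. Urine volume and sodium (flame photometry) measured over 0-1, 1-2, 2-3, 3-4 and 4-6 h intervals. Mean values compared with vehicle by Student t-test.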"}, "[8]": {"test_system": "Rattus norvegicus", "test": "Volume of urine 1 hr after the compound was administered 125 mg/kg po in rat", "format": "ADME, organism-based", "parameters": "dose 125 mg/kg, route oral", "details": "in vivo", "outline": "as §2"}, "[9]": {"test_system": "Rattus norvegicus", "test": "Volume of urine 3h after the compound was administered 125 mg/kg po in rat", "format": "ADME, organism-based", "parameters": "dose 125 mg/kg, route oral", "details": "in vivo", "outline": "as §2"}, "[10]": {"test_system": "Rattus norvegicus", "test": "Mean sodium excretion in rats when compound administered at 5 mg/kg po and vehicle dosed at 19.74 umol/kg", "format": "ADME, organism-based", "parameters": "dose 5 mg/kg, route oral", "details": "in vivo", "outline": "as §3"}, "[11]": {"test_system": "Rattus norvegicus", "test": "Urinary sodium 1 hr after the compound was administered 125 mg/kg po in rat", "format": "ADME, organism-based, Urine", "parameters": "dose 125 mg/kg, route oral", "details": "in vivo", "outline": "as §4"}, "[12]": {"test_system": "Rattus norvegicus", "test": "Mean potassium excretion in rats when compound administered at 5 mg/kg po and vehicle dosed at 19.74 umol/kg", "format": "ADME, organism-based", "parameters": "dose 5 mg/kg, route oral", "details": "in vivo", "outline": "as §3"}, "[13]": {"test_system": "Rattus norvegicus", "test": "Urinary sodium 2 hr after the compound was administered 125 mg/kg po in rat", "format": "ADME, organism-based, Urine", "parameters": "dose 125 mg/kg, route oral", "details": "in vivo", "outline": "as §4"}, "[14]": {"test_system": "Rattus norvegicus", "test": "Mean Chlorine excretion in rats when compound administered at 0 mg/kg po and vehicle dosed at 0 umol/kg", "format": "ADME, organism-based", "parameters": "dose 0 mg/kg, route oral", "details": "in vivo"}, "[15]": {"test_system": "Rattus norvegicus", "test": "Mean urinary output in rats when compound administered at 2.5 mg/kg po and vehicle dosed at 9.87 umol/kg", "format": "ADME, organism-based, Urine", "parameters": "dose 2.5 mg/kg, route oral", "details": "in vivo", "outline": "as §1"}, "[16]": {"test_system": "Rattus norvegicus", "test": "Mean potassium excretion in rats when compound administered at 10 mg/kg po and vehicle dosed at 39.48 umol/kg", "format": "ADME, organism-based", "parameters": "dose 10 mg/kg, route oral", "details": "in vivo", "outline": "(§5)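 Male Sprague-Dawley rats (HC/CFY, 175-200 g), no food or water for 18 h before and during the test. Single gavage dose (2.5-160 mg/kg; vehicle 1% carboxymethyl cellulose/0.1% Tween 80, 0.5 mL/100 g bw), then distilled water 2.5 mL/100 g bw po. Individual metabolic cages, 6 h urine. K+ by flame photometry, Cl- colorimetric, as mequiv/6 h/kg bw; unpaired Student t-test vs control.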"}, "[17]": {"test_system": "Rattus norvegicus", "test": "Urinary sodium 3h after the compound was administered 125 mg/kg po in rat", "format": "ADME, organism-based, Urine", "parameters": "dose 125 mg/kg, route oral", "details": "in vivo", "outline": "as §4"}, "[18]": {"test_system": "Rattus norvegicus", "test": "Mean urinary output in rats when compound administered at 160 mg/kg po and vehicle dosed at 631.76 umol/kg", "format": "ADME, organism-based, Urine", "parameters": "dose 160 mg/kg, route oral", "details": "in vivo", "outline": "as §1"}, "[19]": {"test": "Acute toxicity in mice when given po", "format": "organism-based", "details": "mouse, in vivo, read-out: DL50 (the source's name)", "outline": "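Male Swiss mice (SPF, HC/CFLP strain, 20–25 g), oral dosing; mortality followed over 15 days; LD50 derived by the Litchfield and Wilcoxon method.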"}, "[20]": {"test_system": "Rattus norvegicus", "test": "Mean Chlorine excretion in rats when compound administered at 40 mg/kg po and vehicle dosed at 157.94 umol/kg", "format": "ADME, organism-based", "parameters": "dose 40 mg/kg, route oral", "details": "in vivo", "outline": "as §5"}, "[21]": {"test_system": "Rattus norvegicus", "test": "Mean sodium excretion in rats when compound administered at 10 mg/kg po and vehicle dosed at 39.48 umol/kg", "format": "ADME, organism-based", "parameters": "dose 10 mg/kg, route oral", "details": "in vivo", "outline": "as §3"}, "[22]": {"test_system": "Rattus norvegicus", "test": "Mean urinary output in rats when compound administered at 40 mg/kg po and vehicle dosed at 157.94 umol/kg", "format": "ADME, organism-based, Urine", "parameters": "dose 40 mg/kg, route oral", "details": "in vivo", "outline": "as §1"}, "[23]": {"test_system": "Rattus norvegicus", "test": "Mean potassium excretion in rats when compound administered at 0 mg/kg po and vehicle dosed at 0 umol/kg", "format": "ADME, organism-based", "parameters": "dose 0 mg/kg, route oral", "details": "in vivo", "outline": "as §5"}}, "data": [{"molecule": "Nc1nc(N)c2nc(-c3ccccc3)c(N)nc2n1", "values": [{"measurement": "V", "setting": "[1]", "result": "44.92 ml 6hr-1 (kg of body weight)-1"}, {"measurement": "Urinary Na+", "setting": "[2]", "result": 0.46, "unit": "m equiv"}, {"measurement": "Time", "setting": "[3]", "result": 6, "unit": "h"}, {"measurement": "Na", "setting": "[4]", "result": "3.37 m equiv 6hr-1 kg-1 (body weight)-1"}, {"measurement": "Urine volume", "setting": "[5]", "result": 4.36, "unit": "mL"}, {"measurement": "K", "setting": "[6]", "result": "0.18 m equiv 6hr-1 kg-1 (body weight)-1"}, {"measurement": "Urinary Na+", "setting": "[7]", "result": 0.15, "unit": "m equiv"}, {"measurement": "Urine volume", "setting": "[8]", "result": 0.48, "unit": "mL"}, {"measurement": "Urine volume", "setting": "[9]", "result": 2.73, "unit": "mL"}, {"measurement": "Na", "setting": "[10]", "result": "2.28 m equiv 6hr-1 kg-1 (body weight)-1"}, {"measurement": "Urinary Na+", "setting": "[11]", "result": 0.04, "unit": "m equiv"}, {"measurement": "K", "setting": "[12]", "result": "0.19 m equiv 6hr-1 kg-1 (body weight)-1"}, {"measurement": "Urinary Na+", "setting": "[13]", "result": 0.16, "unit": "m equiv"}, {"measurement": "Cl-", "setting": "[14]", "result": "0.88 m equiv 6hr-1 kg-1 (body weight)-1"}, {"measurement": "V", "setting": "[15]", "result": "31.39 ml 6hr-1 (kg of body weight)-1"}, {"measurement": "K", "setting": "[16]", "result": "0.18 m equiv 6hr-1 kg-1 (body weight)-1"}, {"measurement": "Urinary Na+", "setting": "[17]", "result": 0.19, "unit": "m equiv"}, {"measurement": "V", "setting": "[18]", "result": "52 ml 6hr-1 (kg of body weight)-1"}, {"measurement": "LD50", "setting": "[19]", "result": 344, "unit": "mg/kg"}, {"measurement": "Cl-", "setting": "[20]", "result": "2.83 m equiv 6hr-1 kg-1 (body weight)-1"}, {"measurement": "Na", "setting": "[21]", "result": "2.61 m equiv 6hr-1 kg-1 (body weight)-1"}, {"measurement": "V", "setting": "[22]", "result": "38.1 ml 6hr-1 (kg of body weight)-1"}, {"measurement": "K", "setting": "[23]", "result": "0.5 m equiv 6hr-1 kg-1 (body weight)-1"}]}]}
